Bounds are passed on as bounds.

Assay [1] concerns the target Dual specificity tyrosine-phosphorylation-regulated kinase 1A (Rattus norvegicus, UniProt Q63470). In words: Inhibition of rat recombinant GST-tagged DYRK1A expressed in Escherichia coli using KKISGRLSPIMTEQ as substrate and [gamma32P]ATP after 30 mins by scintillation counting. In a few lines: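 Rat DYRK1A, expressed in E. coli as a GST fusion and purified on glutathione-agarose. Blanks subtracted. Activity given as % of uninhibited maximum. DMSO dilution controls.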

Assay [2] deals with Glycogen synthase kinase-3 (Sus scrofa, UniProt B2LUN4+I6LNT8). Nature of the assay: Inhibition of pig GSK3alpha/beta isolated from brain using YRRAAVPPSPSLSRHSSPHQpSEDEEE as substrate and [gamma32P]ATP after 30 mins by scintillation counting. In a few lines:
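Assay run at 30 °C in one of two buffers: buffer A (Tris-HCl pH 7.5 with MgCl2, EGTA, DTT, heparin) or buffer B (Mops pH 7.2 with beta-glycerophosphate, EGTA, MgCl2, DTT, vanadate). Peptide substrate. Blank values subtracted and activity expressed as % of maximal, uninhibited activity. Controls with matching DMSO dilutions.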

Assay [3] concerns the target Cyclin-dependent kinase 5/CDK5 activator 1 (Homo sapiens, UniProt Q00535). Nature of the assay: Inhibition of human recombinant GST-tagged CDK5/p25 expressed in Escherichia coli using histone H1 as substrate and [gamma32P]ATP after 30 mins by scintillation counting.
Assay [4] is described as follows: Inhibition of pig CK1delta/epsilon isolated from brain using RRKHAAIGpSAYSITA as substrate and [gamma32P]ATP after 30 mins by scintillation counting. On the set-up: species or system Sus scrofa.
Assay [5] concerns the target Dual specificity protein kinase CLK1 (Homo sapiens, UniProt P49759). In words: Inhibition of human recombinant GST-tagged CLK1 expressed in Escherichia coli using GRSRSRSRSRSR as substrate and [gamma32P]ATP after 30 mins by scintillation counting.

Dual specificity protein kinase CLK1, sequence (P49759 whole entry): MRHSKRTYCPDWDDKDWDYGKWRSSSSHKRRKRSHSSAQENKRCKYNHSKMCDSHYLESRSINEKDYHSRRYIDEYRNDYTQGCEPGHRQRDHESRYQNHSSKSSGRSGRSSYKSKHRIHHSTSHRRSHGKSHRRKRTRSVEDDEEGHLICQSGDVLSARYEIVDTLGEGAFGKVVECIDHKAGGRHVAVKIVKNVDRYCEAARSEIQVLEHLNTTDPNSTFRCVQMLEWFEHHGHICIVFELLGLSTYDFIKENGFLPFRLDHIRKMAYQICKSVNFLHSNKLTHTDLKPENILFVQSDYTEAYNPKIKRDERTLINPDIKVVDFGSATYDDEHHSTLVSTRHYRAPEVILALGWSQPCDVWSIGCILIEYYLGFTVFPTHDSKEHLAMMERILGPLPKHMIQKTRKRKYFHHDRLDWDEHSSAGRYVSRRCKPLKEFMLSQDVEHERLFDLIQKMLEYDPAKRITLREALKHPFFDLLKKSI
Cyclin-dependent kinase 5/CDK5 activator 1, sequence (Q00535 whole entry): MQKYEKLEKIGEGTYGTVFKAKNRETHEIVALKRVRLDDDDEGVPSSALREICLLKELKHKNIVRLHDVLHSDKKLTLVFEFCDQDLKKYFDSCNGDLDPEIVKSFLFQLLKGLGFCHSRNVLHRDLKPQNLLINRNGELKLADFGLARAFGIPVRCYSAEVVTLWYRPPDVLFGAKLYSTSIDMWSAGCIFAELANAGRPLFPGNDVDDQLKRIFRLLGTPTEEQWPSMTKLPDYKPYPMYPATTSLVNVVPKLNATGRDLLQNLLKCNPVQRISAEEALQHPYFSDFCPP
Cyclin-dependent kinase 5/CDK5 activator 1, sequence (Q15078 whole entry, further chain): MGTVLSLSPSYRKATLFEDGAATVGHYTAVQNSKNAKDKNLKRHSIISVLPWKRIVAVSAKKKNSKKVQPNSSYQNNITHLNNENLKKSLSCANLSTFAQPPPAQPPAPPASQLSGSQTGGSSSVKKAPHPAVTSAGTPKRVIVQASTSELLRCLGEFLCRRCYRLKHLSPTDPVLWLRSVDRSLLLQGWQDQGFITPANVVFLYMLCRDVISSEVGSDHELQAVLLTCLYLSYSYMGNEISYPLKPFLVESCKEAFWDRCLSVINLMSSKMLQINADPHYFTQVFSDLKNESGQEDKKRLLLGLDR

Usually IC50 stands for the midpoint of a concentration-inhibition curve. For `Nc1ncnc2c1sc1ccccc12`, the half-maximal inhibitory concentration (IC50) was 5.1 µM in assay [1], over 10 µM in assay [2], 5.2 µM in assay [3] and 0.79 µM in assay [4].

As to `c1ccc(Nc2ncnc3c2sc2ccccc23)cc1`, the IC50 in assay [1], in assay [2], in assay [3] and in assay [4] was over 10 µM in each case.

For the compound `COc1ccc(Nc2ncnc3c2sc2ccccc23)cc1`, the IC50 in assay [1], in assay [2], in assay [3] and in assay [4] was over 10 µM in each case.

For `COc1ccc(Nc2ncnc3c2sc2ccccc23)cc1OC`, the IC50 is 3.7 µM in assay [1], over 10 µM in assay [2], over 10 µM in assay [3] and over 10 µM in assay [4].

With `COc1cc(Nc2ncnc3c2sc2ccccc23)cc(OC)c1`, the IC50 in assay [1], in assay [2], in assay [3] and in assay [4] was over 10 µM in each case.

On to `COc1cc(Nc2ncnc3c2sc2ccccc23)cc(OC)c1OC`, for which the IC50 in assay [1], in assay [2], in assay [3] and in assay [4] was over 10 µM each time.

In the case of `c1ccc2c(c1)sc1c(Nc3ccc4c(c3)OCO4)ncnc12`, the IC50 in assay [1], in assay [2], in assay [3] and in assay [4] was over 10 µM in each case.

With `c1ccc2c(c1)sc1c(Nc3ccc4c(c3)OCCO4)ncnc12`, the half-maximal inhibitory concentration (IC50) in assay [1], in assay [2], in assay [3] and in assay [4] was over 10 µM throughout.

For `Fc1cc(Br)ccc1Nc1ncnc2c1sc1ccccc12`, the 50% inhibitory concentration (IC50) in assay [1], in assay [2], in assay [3] and in assay [4] was over 10 µM each time.

Turning to `O=[N+]([O-])c1cc(Nc2ncnc3c2sc2ccccc23)ccc1O`, the half-maximal inhibitory concentration (IC50) in assay [1], in assay [2], in assay [3] and in assay [4] was over 10 µM in each case.

With `c1ccc(Nc2ncnc3c2sc2ncccc23)cc1`, the half-maximal inhibitory concentration (IC50) in assay [1] was over 10 µM; in assay [5] it was 4.5 µM; in assay [2], over 10 µM; in assay [3], over 10 µM; in assay [4], 0.18 µM.

Take `COc1ccc(Nc2ncnc3c2sc2ncccc23)cc1`: the half-inhibitory concentration (IC50) in assay [1] was over 10 µM; in assay [5] it was 3.3 µM; in assay [2] it was over 10 µM; in assay [3] it was over 10 µM; in assay [4], 0.52 µM.

For `COc1ccc(Nc2ncnc3c2sc2ncccc23)cc1OC`, the IC50 was 2.9 µM in assay [1]; 3.4 µM in assay [5]; over 10 µM in assay [2]; over 10 µM in assay [3]; over 10 µM in assay [4].

With `COc1cc(Nc2ncnc3c2sc2ncccc23)cc(OC)c1`, the IC50 in assay [1], in assay [5], in assay [2], in assay [3] and in assay [4] was over 10 µM each time.

As for `COc1cc(Nc2ncnc3c2sc2ncccc23)cc(OC)c1OC`, the IC50 in assay [1], in assay [5], in assay [2], in assay [3] and in assay [4] was over 10 µM in each case.

`c1cnc2sc3c(Nc4ccc5c(c4)OCO5)ncnc3c2c1`: the IC50 was over 10 µM in assay [1]; 2.2 µM in assay [5]; over 10 µM in assay [2]; over 10 µM in assay [3]; 0.44 µM in assay [4].

With `c1cnc2sc3c(Nc4ccc5c(c4)OCCO5)ncnc3c2c1`, the IC50 in assay [1], in assay [5], in assay [2], in assay [3] and in assay [4] was over 10 µM each time.

For the compound `Fc1cc(Br)ccc1Nc1ncnc2c1sc1ncccc12`, the IC50 is 0.89 µM in assay [1]; 2.1 µM in assay [5]; over 10 µM in assay [2]; over 10 µM in assay [3]; 0.28 µM in assay [4].

With `O=[N+]([O-])c1cc(Nc2ncnc3c2sc2ncccc23)ccc1O`, the IC50 in assay [1], in assay [5], in assay [2], in assay [3] and in assay [4] was over 10 µM each time.

In the case of `Nc1ncnc2c1sc1cccnc12`, the IC50 is 6 µM in assay [1]; 5.2 µM in assay [5]; over 10 µM in assay [2]; over 10 µM in assay [3]; 1.8 µM in assay [4].

For `c1ccc(Nc2ncnc3c2sc2cccnc23)cc1`, the IC50 in assay [1] is over 10 µM; in assay [5] it was over 10 µM; in assay [2], over 10 µM; in assay [3] it was over 10 µM; in assay [4], 1.6 µM.

`COc1ccc(Nc2ncnc3c2sc2cccnc23)cc1`: the IC50 in assay [1], in assay [5], in assay [2], in assay [3] and in assay [4] was over 10 µM in each case.

On to `COc1ccc(Nc2ncnc3c2sc2cccnc23)cc1OC`, for which the IC50 in assay [1] is 3.7 µM; in assay [5] it was over 10 µM; in assay [2], over 10 µM; in assay [3] it was over 10 µM; in assay [4], over 10 µM.

As for `COc1cc(Nc2ncnc3c2sc2cccnc23)cc(OC)c1`, the IC50 in assay [1], in assay [5], in assay [2], in assay [3] and in assay [4] was over 10 µM throughout.

Consider `COc1cc(Nc2ncnc3c2sc2cccnc23)cc(OC)c1OC`, for which the half-inhibitory concentration (IC50) in assay [1] is over 10 µM; in assay [5] it was over 10 µM; in assay [2], over 10 µM; in assay [3], over 10 µM; in assay [4] it was 4.1 µM.

`c1cnc2c(c1)sc1c(Nc3ccc4c(c3)OCO4)ncnc12`: the 50% inhibitory concentration (IC50) in assay [1], in assay [5], in assay [2], in assay [3] and in assay [4] was over 10 µM each time.

In the case of `c1cnc2c(c1)sc1c(Nc3ccc4c(c3)OCCO4)ncnc12`, the IC50 in assay [1], in assay [5], in assay [2], in assay [3] and in assay [4] was over 10 µM in each case.

As for `Fc1cc(Br)ccc1Nc1ncnc2c1sc1cccnc12`, the IC50 in assay [1] was 7.3 µM; in assay [5], over 10 µM; in assay [2], over 10 µM; in assay [3] it was over 10 µM; in assay [4], 11 µM.

Consider `O=[N+]([O-])c1cc(Nc2ncnc3c2sc2cccnc23)ccc1O`, for which the half-inhibitory concentration (IC50) was 5.8 µM in assay [1]; over 10 µM in assay [5]; over 10 µM in assay [2]; over 10 µM in assay [3]; 0.12 µM in assay [4].

Consider `Nc1ncnc2c1sc1nccnc12`, for which the IC50 in assay [1] was over 10 µM; in assay [2], over 10 µM; in assay [3] it was over 10 µM; in assay [4], 2.4 µM.

Regarding `c1ccc(Nc2ncnc3c2sc2nccnc23)cc1`, the IC50 in assay [1] is over 10 µM; in assay [2], over 10 µM; in assay [3] it was over 10 µM; in assay [4] it was 5 µM.

Regarding `COc1ccc(Nc2ncnc3c2sc2nccnc23)cc1`, the IC50 in assay [1], in assay [2], in assay [3] and in assay [4] was over 10 µM each time.

With `COc1ccc(Nc2ncnc3c2sc2nccnc23)cc1OC`, the concentration for half-maximal inhibition (IC50) in assay [1], in assay [2], in assay [3] and in assay [4] was over 10 µM each time.

In the case of `COc1cc(Nc2ncnc3c2sc2nccnc23)cc(OC)c1`, the IC50 in assay [1] was over 10 µM; in assay [2], over 10 µM; in assay [3], over 10 µM; in assay [4], 7.8 µM.

As for `COc1cc(Nc2ncnc3c2sc2nccnc23)cc(OC)c1OC`, the IC50 in assay [1], in assay [2], in assay [3] and in assay [4] was over 10 µM each time.

As for `c1cnc2c(n1)sc1c(Nc3ccc4c(c3)OCO4)ncnc12`, the IC50 in assay [1], in assay [2], in assay [3] and in assay [4] was over 10 µM each time.

As for `c1cnc2c(n1)sc1c(Nc3ccc4c(c3)OCCO4)ncnc12`, the IC50 in assay [1], in assay [2], in assay [3] and in assay [4] was over 10 µM in each case.

As for `Fc1cc(Br)ccc1Nc1ncnc2c1sc1nccnc12`, the IC50 in assay [1], in assay [2], in assay [3] and in assay [4] was over 10 µM in each case.

For `O=[N+]([O-])c1cc(Nc2ncnc3c2sc2nccnc23)ccc1O`, the IC50 in assay [1] was over 10 µM; in assay [2], over 10 µM; in assay [3] it was over 10 µM; in assay [4], 1.4 µM.

On to `Nc1ncnc2c1sc1ncccc12`, for which the IC50 in assay [1] was 2.8 µM; in assay [5], 0.68 µM; in assay [2] it was over 10 µM; in assay [3], over 10 µM; in assay [4], 0.031 µM.

These data come from ChEMBL document CHEMBL2150914, “Synthesis and biological evaluation of N-arylbenzo[b]thieno[3,2-d]pyrimidin-4-amines and their pyrido and pyrazino analogues as Ser/Thr kinase inhibitors” (Eur J Med Chem, 2012).
